Values joined by “and” are separate entries in the source; they are usually repeats but may differ in a detail not shown here. Equal values may be shown once.
Columns and labels:
Assay type in all cases: functional, cell-based
41M [1] = test: Cytotoxic activity in a panel of Human ovarian tumor 41M cell line after 96h of drug exposure
Procedure, shortened: (§1)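 SRB growth-inhibition assay. Cells were seeded at (3-8) × 10^3 per well and left to attach overnight. Platinum agents were added after serial dilution, in quadruplicate wells, with continuous 96 h exposure. Growth in treated and control wells was quantified by staining with 0.4% SRB dissolved in 1% acetic acid.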

41M [2] = test: Cytotoxic activity in a panel of Human ovarian tumor 41M/CDDP cell line after 96h of drug exposure; procedure, shortened: as §1
A2780 [3] = test: Cytotoxic activity in a panel of Human ovarian tumor A2780/CDDP cell line after 96h of drug exposure; procedure, shortened: as §1
CH1 [4] = test: Cytotoxic activity in a panel of Human ovarian tumor CH1/CDDP cell line after 96h of drug exposure; procedure, shortened: as §1
CH1 [5] = test: Cytotoxic activity in a panel of Human ovarian tumor CH1 cell line after 96h of drug exposure; procedure, shortened: as §1
HX62 cell line = test: Cytotoxic activity in a panel of Human ovarian tumor HX/62 cell line after 96h of drug exposure; procedure, shortened: as §1
SK-OV-3 = test: Cytotoxic activity in a panel of Human ovarian tumor SKOV-3 cell line after 96h of drug exposure; procedure, shortened: as §1
41M [6] = test: RF(Resistant factor) is determined from the ratio of IC50 of 41M to the IC50 of CDDP cell lines
A2780 [7] = test: RF(Resistant factor) is determined from the ratio of IC50 of A2780 to the IC50 of CDDP cell lines
CH1 [8] = test: RF(Resistant factor) is determined from the ratio of IC50 of CH1 to the IC50 of CDDP cell lines
A2780 [9] = test: Cytotoxic activity in a panel of Human ovarian tumor A2780 cell line after 96h of drug exposure; procedure, shortened: as §1

| Substance | IC50 (41M [1]) | IC50 (41M [2]) | IC50 (A2780 [3]) | IC50 (CH1 [4]) | IC50 (CH1 [5]) | IC50 (HX62 cell line) | IC50 (SK-OV-3) | RF (41M [6]) | RF (A2780 [7]) | RF (CH1 [8]) | IC50 (A2780 [9]) |
| --- | --- | --- | --- | --- | --- | --- | --- | --- | --- | --- | --- |
| CISPLATIN [listing 1 of 2 here] | 0.54 µM | 1.7 µM | 6.2 µM | 1.45 µM | 0.18 µM | 25 µM | 8 µM |  |  |  |  |
| CISPLATIN [listing 2 of 2 here] |  |  |  |  |  |  |  | 3.1 | 11.7 | 8 |  |
| trans-[{PtCl(NH3)2}-mu-{NH2(CH2)6NH2}-cis-{PtCl2(NH3)}]Cl [listing 1 of 2 here] | 2.5 µM and 2.4 µM | 0.67 µM and 1.3 µM | 0.89 µM and 0.34 µM | 0.97 µM and 0.98 µM | 0.3 µM and 0.22 µM | 24 µM and 12.5 µM | 31 µM and 17.7 µM |  |  |  | 0.28 µM and 0.066 µM |
| trans-[{PtCl(NH3)2}-mu-{NH2(CH2)6NH2}-cis-{PtCl2(NH3)}]Cl [listing 2 of 2 here] |  |  |  |  |  |  |  | 0.27 and 0.53 | 3.2 and 5.2 | 3.2 and 4.4 |  |
| trans-[{PtCl(NH3)2}-mu-{NH2(CH2)6NH2}-trans-{PtCl(NH3)2}] [listing 1 of 2 here] | 1.9 µM and 7.4 µM | 0.41 µM and 1.8 µM | 1.2 µM and 4.9 µM |  |  | 11 µM and 14 µM | 15.3 µM and 87 µM |  |  |  | 0.066 µM and 0.25 µM |
| trans-[{PtCl(NH3)2}-mu-{NH2(CH2)6NH2}-trans-{PtCl(NH3)2}] [listing 2 of 2 here] |  |  |  |  |  |  |  | 0.21 and 0.24 | 18 and 19.6 | 3.3 and 2 |  |
